Measured values taken from ChEMBL document CHEMBL4725393, “Prodrug Strategies to Improve the Solubility of the HCV NS5A Inhibitor Pibrentasvir (ABT-530)” (J Med Chem, 2020).
Values after ≈ are worked out from the molar mass of the structure shown.

Tests used:
[1] = Cmax in beagle dog assessed as pibrentasvir1 level at 40 mg, po measured up to 24 hrs; type: ADME, organism-based, Canis lupus familiaris; parameters: route oral, dose 40 mg, time <=24; details: in vivo
Method in brief: (§1)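 The dose equalled 40 mg PIB after adjustment for prodrug MW. Food was returned at 12 h. K2EDTA plasma was sampled at 0.25–24 h. Cmax is in ng/mL and AUC in ng·h/mL.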

[2] = Solubility in FeSSIF at pH 5; type: physicochemical
Method in brief: (§2)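 For equilibrium solubility, excess solid was added to 3–4 mL of medium, in triplicate. Suspension pH was read after equilibration. Solids were removed by centrifugation at 4000 rpm at 25 °C, and the supernatant was passed through a 0.45 µm filter, discarding the first 2 mL. The filtrate was quantified by HPLC against standard curves.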

[3] = Equilibrium solubility of compound at pH 7.4 incubated for 24 to 48 hrs by HPLC analysis; type: physicochemical; details: buffer, time 24-48 hrs; method in brief: as §2
[4] = AUC in CD1 mouse assessed as pibrentasvir1 level at 6 mg/kg, po measured up to 24 hrs; type: ADME, organism-based; parameters: route oral, dose 6 mg/kg, time <=24; details: in vivo
Method in brief: (§3)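 CD-1 mice with free access to food and water received an oral gavage of prodrug or PIB at 10 mL/kg in 0.2% HPMC. The dose was adjusted for prodrug MW to equal 6 mg/kg PIB. K2EDTA blood was drawn at 0.25, 0.5, 1, 3, 6, 9, 12 and 24 h. Plasma was spun at 3200 x g for 5 min at ~4°C and stored below -15°C. PIB and prodrug were measured; AUC in ng·h/mL, Cmax in ng/mL.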

[5] = AUC in beagle dog assessed as pibrentasvir1 level at 40 mg, po measured up to 24 hrs; type: ADME, organism-based, Canis lupus familiaris; parameters: route oral, dose 40 mg, time <=24; details: in vivo; method in brief: as §1
[6] = Equilibrium solubility of compound at pH 1 incubated for 24 to 48 hrs by HPLC analysis; type: physicochemical; details: buffer, time 24-48 hrs; method in brief: as §2
[7] = Stability of compound at pH 7.4 assessed as prodrug remaining level at 125 ug/ml incubated for 3 hrs by HPLC analysis; type: physicochemical; details: buffer, pH 7.4, 3 h, at 125 µg/mL
[8] = Cmax in CD1 mouse assessed as pibrentasvir1 level at 6 mg/kg, po measured up to 24 hrs; type: ADME, organism-based; parameters: route oral, dose 6 mg/kg, time <=24; details: in vivo; method in brief: as §3
[9] = Stability of compound at pH 1 assessed as prodrug remaining level at 125 ug/ml incubated for 24 hrs by HPLC analysis; type: physicochemical; details: buffer, pH 1, 24 h, at 125 µg/mL
Method in brief: (§4)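 A DMSO stock of about 1.25 mg/mL was diluted into 0.1 N HCl (pH 1) or 50 mM phosphate buffer (pH 7.4), giving final concentrations of ~125 µg/mL prodrug and 10% DMSO. The solution was filtered and held at 37 °C in the HPLC autosampler, with injections at several times over 24 h. Percent remaining was calculated from prodrug peak area relative to t0.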

[10] = Stability of compound at pH 7.4 assessed as prodrug remaining level at 125 ug/ml incubated for 24 hrs by HPLC analysis; type: physicochemical; details: buffer, pH 7.4, 24 h, at 125 µg/mL; method in brief: as §4
[11] = Half life of compound at pH 7.4 at 125 ug/ml at 37 degC by HPLC analysis; type: physicochemical; details: dose 125 µg/ml
[12] = AUC in cynomolgus monkey at 2 mg/kg, po measured up to 12 hrs; type: ADME, organism-based, Macaca fascicularis; parameters: route oral, dose 2 mg/kg, time <=12; details: in vivo
Method in brief: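 Female cynomolgus monkeys were fasted overnight and dosed by gastric intubation with a suspension in 0.5% HPMC at 0.5 mL/kg. The dose was MW-adjusted to 2 mg/kg PIB equivalent, and food was returned at 4 h. Plasma was collected at intervals up to 12 h and assayed for PIB and prodrug to give AUC in ng·h/mL.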

[13] = AUC in CD1 mouse at 6 mg/kg, po measured up to 24 hrs; type: ADME, organism-based; parameters: route oral, dose 6 mg/kg, time <=24; details: in vivo; method in brief: as §3
[14] = Aqueous solubility of compound at pH 7; type: physicochemical
[15] = Apparent permeability in MDCK cells; type: ADME, cell-based, Canis lupus familiaris; details: dog
[16] = Lipophilicity, logD of compound; type: physicochemical; details: octanol/water
[17] = Permeability by PAMPA; type: ADME
[18] = Protein binding in human plasma; type: ADME, cell-free; details: read-out: PPB (converted)
[19] = Aqueous solubility of compound at pH 2; type: physicochemical
[20] = Cmax in beagle dog at 40 mg, po measured up to 24 hrs; type: ADME, organism-based, Canis lupus familiaris; parameters: route oral, dose 40 mg, time <=24; details: in vivo; method in brief: as §1
[21] = AUC in beagle dog at 40 mg, po measured up to 24 hrs; type: ADME, organism-based, Canis lupus familiaris; parameters: route oral, dose 40 mg, time <=24; details: in vivo; method in brief: as §1
[22] = AUC in beagle dog at 40 mg, po dosed as phase 2 tablet measured up to 24 hrs; type: ADME, organism-based, Canis lupus familiaris; parameters: route oral, dose 40 mg, time <=24; details: in vivo
Method in brief: (§5)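 Fasted beagle dogs received the 40 mg phase 2 PIB tablet (amorphous drug in polymer support), crushed for dosing.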

[23] = Cmax in CD1 mouse at 3 mg/kg, po measured up to 24 hrs; type: ADME, organism-based; parameters: route oral, dose 3 mg/kg, time <=24; details: in vivo
Method in brief: (§6)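 CD-1 mice, fed ad libitum, were dosed orally at a prodrug-MW-adjusted dose equal to 3 mg/kg PIB, as a solution or suspension. Serial K2EDTA blood samples were taken from 0.25 to 24 h. Plasma was separated by centrifugation and kept frozen. PIB and prodrug levels were reported as Cmax (ng/mL) and AUC (ng·h/mL).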

[24] = Cmax in beagle dog at 40 mg, po dosed as phase 2 tablet measured up to 24 hrs; type: ADME, organism-based, Canis lupus familiaris; parameters: route oral, dose 40 mg, time <=24; details: in vivo; method in brief: as §5
[25] = AUC in CD1 mouse at 3 mg/kg, po measured up to 24 hrs; type: ADME, organism-based; parameters: route oral, dose 3 mg/kg, time <=24; details: in vivo; method in brief: as §6

Row | Cmax [1] [ng/mL] | solubility [2] [µg/mL] | solubility thermodynamic [3] [µg/mL] | AUC [4] [ng·h/mL] | AUC [5] [ng·h/mL] | solubility thermodynamic [6] [µg/mL] | Cmax [8] [ng/mL] | Stabilty [9] [%] | Stabilty [10] [%] | AUC at 12 h [12] [ng·h/mL] | AUC at 24 h [13] [ng·h/mL] | solubility [14] [µg/mL] | Papp [15] [×10⁻⁶ cm/s] | logD [16] | fraction unbound [18] | solubility [19] [µg/mL] | Compound | other results
1 | 196 | > 1000 | 631 (≈ 487 µM) | 456 | 2140 | 23 (≈ 17.8 µM) | 26 | 54 | < 1 | – | – | – | – | – | – | – | COC(=O)N[C@H](C(=O)N1CCC[C@H]1c1nc2cc(F)c([C@H]3CC[C@H](c4cc5nc([C@@H]6CCCN6C(=O)[C@@H](NC(=O)OC)[C@@H](C)OC)n(C(=O)OCCCOP(=O)(O)O)c5cc4F)N3c3cc(F)c(N4CCC(c5ccc(F)cc5)CC4)c(F)c3)cc2[nH]1)[C@@H](C)OC | Stabilty [7]: < 20%
2 | 155 | > 1000 | 135 (≈ 99.5 µM) | 16100 | 1920 | 45 (≈ 33.2 µM) | 905 | 74 | 71 | 197 | – | – | – | – | – | – | COC(=O)N[C@H](C(=O)N1CCC[C@H]1c1nc2cc(F)c([C@H]3CC[C@H](c4cc5nc([C@@H]6CCCN6C(=O)[C@@H](NC(=O)OC)[C@@H](C)OC)n(COC(=O)Cc6ccc(OP(=O)(O)O)cc6)c5cc4F)N3c3cc(F)c(N4CCC(c5ccc(F)cc5)CC4)c(F)c3)cc2[nH]1)[C@@H](C)OC | half-life at 125 ug/ml [11]: > 24 h
3 | – | 542 (≈ 404 µM) | < 0.2 | 231 | – | 203 (≈ 151 µM) | 15 | 97 | 67 | – | 354 | – | – | – | – | – | COC(=O)N[C@H](C(=O)N1CCC[C@H]1c1nc2cc(F)c([C@H]3CC[C@H](c4cc5nc([C@@H]6CCCN6C(=O)[C@@H](NC(=O)OC)[C@@H](C)OC)n(COC(=O)[C@@H](NC(=O)/C=C/C(=O)O)C(C)C)c5cc4F)N3c3cc(F)c(N4CCC(c5ccc(F)cc5)CC4)c(F)c3)cc2[nH]1)[C@@H](C)OC | –
4 | – | 40 (≈ 47.7 µM) | – | – | – | – | – | – | – | – | – | 300 (≈ 358 µM) | 1.4 | 2.5 | 0.025 | < 100 | CC(C)(C)[C@@H]1NC(=O)O[C@@H]2CCC[C@H]2OC/C=C/C(F)(F)c2nc3ccccc3nc2O[C@@H]2C[C@@H](C(=O)N[C@]3(C(=O)NS(=O)(=O)C4(C)CC4)C[C@H]3C(F)F)N(C2)C1=O [GLECAPREVIR] | Papp [17]: 5.2 ×10⁻⁶ cm/s
5 | 339 | 169 (≈ 152 µM) | < 0.1 | 6720 | 3860 | 422 (≈ 379 µM) | 408 | – | – | 166 | 6720 | < 0.1 | < 1 | 5.7 | < 0.001 | 420 (≈ 377 µM) | COC(=O)N[C@H](C(=O)N1CCC[C@H]1c1nc2cc([C@H]3CC[C@H](c4cc5nc([C@@H]6CCCN6C(=O)[C@@H](NC(=O)OC)[C@@H](C)OC)[nH]c5cc4F)N3c3cc(F)c(N4CCC(c5ccc(F)cc5)CC4)c(F)c3)c(F)cc2[nH]1)[C@@H](C)OC [PIBRENTASVIR] | Cmax [20]: 339 ng/mL; AUC at 24 h [21]: 3860 ng·h/mL; AUC [22]: 2730 ng·h/mL; Cmax [23]: 280 ng/mL; Cmax [24]: 239 ng/mL; AUC at 24 h [25]: 5170 ng·h/mL
